Results as given in the array DNA melting data of Ke et al. (doi:10.1101/2024.01.08.574731).

Experiments:
[1] = melting temperature; fluorescence melt of hairpins on a sequencing array, two-state fit, raised by 9.35 °C to match UV melts; details: sodium 0.088 M
How it was run: (§1)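 To match UV melts, fitted temperatures were raised by 9.35 °C. These fits were bootstrapped two-state models that gave melting temperature and folding enthalpy, combined by inverse variance over four replicates. The input was normalised Cy3 fluorescence of library hairpins with annealed Cy3 and quencher oligos on a sequenced MiSeq flow cell, imaged in 50 mM Na-HEPES pH 8.0, 25 mM NaCl in 2.5 °C steps up to 60 °C.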

[2] = folding enthalpy; higher = less favourable; fluorescence melt of hairpins on a sequencing array, two-state fit; details: sodium 0.088 M
How it was run: as §1

| Sequence | Tm [1] [°C] | folding enthalpy [2] [kcal/mol] |
| --- | --- | --- |
| GCCTAGCGAAAGCGAAGC ((.(.((....)).).)) | 41.9 | -16.1 |
| GCGAATGGAAACATCCGC (((.(((....))).))) | 45.4 | -23.1 |
| GTGTGGGGAAACCCGTAC ((..(((....)))..)) | 33.5 | -20.8 |
| GATCTGTTACCAGATC ((((((....)))))) | 50.5 | -42.4 |
| GTCTTGGGAAACTAAGGC (.(((.(....).))).) | 29 | -19.4 |
| GGGCAAGGAAACTTGCTC (.(((((....))))).) | 52.7 | -27.9 |
| GAACTGGAAACAGTTC ((((((....)))))) | 53.9 | -32.4 |
| GATGTAGGAAACTACATC (((((((....))))))) | 54.6 | -40.4 |
| GCACGTGGAAACGCGTGC (((((.(....).))))) | 64.6 | -45.1 |
| GATCATGATAATGATC ((((((....)))))) | 55.4 | -48.7 |
| GGTTTGGGAAACCGAACC ((((.((....)).)))) | 52.3 | -34.2 |
| GTTGAAGGAAACTTCGAC ((.((((....)))).)) | 44.9 | -32.5 |
| GCTGGGGGAAACCTCAGC ((((.((....)).)))) | 54.6 | -44.8 |
| GATCCGTCTGCGGATC ((((((....)))))) | 61.1 | -44.5 |
| GCGCTCGGAAACGGGTGC ((.(.((....)).).)) | 51.6 | -53.1 |
| GTTTACGAAAGTACAAC ((((((....))).))) | 30.4 | -11.9 |
| GATTACCGAAAGGTCATC (((.(((....))).))) | 38.2 | -28.8 |
| GGCCTACCGAAAGGTGCC (((..(((....)))))) | 46.7 | -20.7 |
| GCACCGCGAAAGCCCTGC (((..((....))..))) | 28.2 | -7.23 |
| GTCAACACGAAAGTGGAC (((..(((....)))))) | 38.6 | -19.3 |
| GCGAACGGAAACACTCGC ((((..(....)..)))) | 32.3 | -21.9 |
| GGGGCCGGAAACAGCCCC (((((.(....).))))) | 57 | -41.3 |
| GGTCTAGGAAACCAGACC (((((.(....).))))) | 45 | -35.1 |

| Sequence | Tm [1] [°C] | folding enthalpy [2] [kcal/mol] |
| --- | --- | --- |
| CGCAGCGGAAACGCAGCG (((.(((....))).))) | 68.5 | -29.9 |
| GCGCATGGAAACACGCAC (.((.((....)).)).) | 29 | -13.8 |
| GCAGCGCGAAAGCGGGGC ((..(((....)))..)) | 67.2 | -28 |
| GATCCCTCTTGGGATC ((((((....)))))) | 63.7 | -36.8 |
| GATCGCATCCGCGATC ((((((....)))))) | 68.7 | -33.4 |
| GCTGTCGCGAAAGCGAGC (((..(((....)))))) | 41.8 | -8.75 |
| GCCGGTGGAAACGCTGGC (((.(.(....).).))) | 50.8 | -40.9 |
| GAGGACGGAAACGCCCTC ((((.((....)).)))) | 51.7 | -47.2 |
| CGAAGCGGAAACGCTCG (((.(((....)))))) | 53.5 | -22.7 |
| GCGAATTCTCGC ((((....)))) | 47.9 | -19.6 |
| GCACAGCGAAAGCCCTGC (((..((....))..))) | 32.1 | -8.82 |
| GATCTGCAGACAGATC ((((((....)))))) | 51.2 | -40 |
| GAGCCACGAAAGTGCCTC (((.(((....))).))) | 42.1 | -16.9 |
| GCTGTGGGAAACCGTAGC (((..((....))..))) | 34.4 | -18.5 |
| GTATACGAAAGTAGCTAC ((((((....)))..))) | 24.4 | -8.67 |
| GGCAGTGCGAAAGCAGCC (((..(((....)))))) | 53 | -19.7 |
| GTTGCCGAAAGGCAAAAC ((((((....)))..))) | 42.5 | -9.67 |
| GATCAATAATTTGATC ((((((....)))))) | 43.2 | -34.8 |
| GCTTAGGGAAACTTAAGC (((((.(....).))))) | 37.9 | -30 |
| GAAGGACGAAAGTCATTC (((.(((....))).))) | 52.1 | -30.8 |
| GGCCGCGAAAGCGTGGCC ((((((....)))..))) | 69.2 | -22.8 |
| GATCACATAGTGATC ((((((...)))))) | 62.4 | -40 |
| GAAATTGGAAACAATTTC (((((((....))))))) | 51.3 | -35.8 |

| Sequence | Tm [1] [°C] | folding enthalpy [2] [kcal/mol] |
| --- | --- | --- |
| GAAGCCGAAAGGCACTTC ((((((....)))..))) | 42.4 | -12 |
| GCTATGAAAATAGC (((((....))))) | 47.9 | -23.4 |
| GCCGAGCGAAAGCTCCGC ((.((((....)))).)) | 55.7 | -18 |
| GCCTTGCGAAAGCAGCGC ((..(((....)))..)) | 52.9 | -14.6 |
| GATCAGCTCCTGATC ((((((...)))))) | 50 | -43.2 |
| GCGTACGGAAACGTGTGC ((..(((....)))..)) | 44.7 | -29.1 |
| GGAATGAAAATTCC (((((....))))) | 44.3 | -22.3 |
| GATCCTTCAAGGATC ((((((...)))))) | 54.7 | -36.9 |
| GATCTGCTAACAGATC ((((((....)))))) | 50.4 | -37.1 |
| GTCACTCGAAAGAGGGAC (((.(((....))).))) | 60.9 | -50.4 |
| GGATATGAAAATATCC ((((((....)))))) | 50.9 | -31.6 |
| GTCCACGAAAGTGCGAC ((((((....))).))) | 50.9 | -22.8 |
| GGGAGAGAAATCTCCC ((((((....)))))) | 56.4 | -35 |
| GGGGGCGAAAGCCAACCC ((((((....)))..))) | 52.7 | -17.9 |
| GAGGCTGCGAAAGCACTC (((..(((....)))))) | 34.3 | -11.2 |
| GATCCTATCAAGGATC ((((((....)))))) | 54.6 | -34.3 |
| GATCAGCTGGCTGATC ((((((....)))))) | 64.4 | -34.1 |
| GATCTCCGTAGAGATC ((((((....)))))) | 55.1 | -42 |
| GATCAGATCTCTGATC ((((((....)))))) | 50.7 | -40 |
| GAACCACGAAAGTGCTTC (((.(((....))).))) | 32.3 | -17.1 |
| GGATTGGGAAACCAATTC (.(((((....))))).) | 44.2 | -28 |
| GTTGGCCCGAAAGGGAAC (((..(((....)))))) | 45.3 | -18.8 |
| GCGGATGGAAACGTTCGC (((.(.(....).).))) | 44.1 | -28.2 |

| Sequence | Tm [1] [°C] | folding enthalpy [2] [kcal/mol] |
| --- | --- | --- |
| GATCGACCACTCGATC ((((((....)))))) | 50.5 | -38.1 |
| GTCTTCCGAAAGGATGAC (((.(((....))).))) | 53.1 | -42.4 |
| GCTAGGGGAAACCTTGGC ((.(.((....)).).)) | 34.4 | -23.8 |
| GGAGCCGAAAGGCGCTCC ((((((....)))..))) | 47.9 | -9.71 |
| GAGATCGGAAACGATTTC ((.((((....)))).)) | 42.3 | -26.8 |
| GGGGATTCGAAAGAACCC (((..(((....)))))) | 47.4 | -20.5 |
| GATCGGTGCTCCGATC ((((((....)))))) | 57.9 | -40.8 |
| GCTTACGAAAGTATAGC ((((((....))).))) | 44.6 | -23.4 |
| GATCGGGACACCGATC ((((((....)))))) | 66 | -38.4 |
| GAAACCGGAAACGGTTCC (.(((((....))))).) | 41.4 | -13.4 |
| GACCGTGCGAAAGCAGTC (((..(((....)))))) | 29.6 | -11.4 |
| GCCATCGAAAGATAGGC ((((((....))).))) | 50.1 | -30.3 |
| GATCCTCCCTAGGATC ((((((....)))))) | 50.8 | -39.7 |
| GCGTTCACGAAAGTGCGC (((..(((....)))))) | 51.4 | -19.2 |
| GGCTTCTCGAAAGAGGCC (((..(((....)))))) | 47.1 | -24.4 |
| GTGACTCGAAAGAGCCAC (((.(((....))).))) | 54.5 | -38.2 |
| GCATATGGAAACATATGC (((((((....))))))) | 56.3 | -41.6 |
| GCAACACGAAAGTGTGC (((.(((....)))))) | 60.2 | -19 |
| GAAAGCGAAAGCTATTTC ((((((....)))..))) | 25.2 | -11.8 |
| GATCCGAACTCGGATC ((((((....)))))) | 56.4 | -40.9 |
| GATCTAGCACTAGATC ((((((....)))))) | 47.1 | -43.9 |
| GAACGACGAAAGTCCTTC (((.(((....))).))) | 31.3 | -14.3 |
| GAATTCGGAAACGAATCC (.(((((....))))).) | 36.8 | -16.6 |
